Results reported in PubChem BioAssay AID504382 (The Scripps Research Institute Molecular Screening Center, 2011).
In all, about 2,500 compounds went through this assay and about 460 (18%) were called active.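 How the source made its calls: active means mean activation above a cutoff of low control average plus 3 SD from the earlier screen (cut at about 12% in these data); inactive means the rest.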 A selection follows.

Test: compound fluorescence interference without thin filaments, confirmation, artefact control for cardiac RTF calcium sensitizer project, biochemical (AID 504382)
Details: IANBD fluorescence interference counterscreen, buffer, EC20 Ca2+; at 7.2 µM; stronger effect = higher value; scaled: EC20 calcium 0, EC100 calcium 100
Procedure, shortened: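 Also added: EC20 calcium, 0.472 mM; dosing: single nominal 7.2 µM compound dose, 0.7% DMSO final; timing: 15 min, 25 °C; detection: fluorescence intensity, excitation 480 nm, emission 540 nm; replicates: each compound tested in triplicate wells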

Row | Compound | fluorescence artifact activation
1 | CCC(=O)N/C(=N/c1nc(C)cc(C)n1)Nc1ccccc1 | 0.29% (inactive)
2 | O=C(Nc1cccc2c1N(C(=O)c1ccco1)CCC2)c1ccco1 | 5.02% (inactive)
3 | O=C1N/C(=C\c2ccc(N3CCOCC3)c(F)c2)C(=O)N1Cc1ccccc1 | 0.25% (inactive)
4 | COC(=O)c1sc(N2C(=O)C(O)=C(C(=O)c3ccc(C)o3)C2c2ccc(F)cc2)nc1C (stereo not given) | 7.6% (inactive)
5 | CCCCn1c(=O)[nH]c2nc3cc(N)ccc3nc2c1=O | 0.06% (inactive)
6 | CSc1cccc(NC(=O)c2ccc(Cl)nc2)c1 | -0.04% (inactive)
7 | Cc1ccc(S(=O)(=O)Nc2ccc3ncccc3c2[N+](=O)[O-])cc1 | 0.33% (inactive)
8 | CCc1ccc(NC(=O)C2CCN(S(=O)(=O)c3ccc4[nH]c(=O)ccc4c3)CC2)cc1 | 0.08% (inactive)
9 | O=C(O)/C=C/C(=O)NCc1csc2ccccc12 | 94.3% (active)
10 | COC(=O)Cn1cc(/C=C/c2cc[n+](C)cc2)c2ccccc21 | 1.9% (inactive)
11 | CC(C)CN1CCC(C(=O)N2CCN(c3ccccc3F)CC2)CC1 | -0.02% (inactive)
12 | Cn1c(=O)cc(SCC(=O)NCC2COc3ccccc3O2)c2ccccc21 (stereo not given) | 0.03% (inactive)
13 | Cc1cc(C=C2C(=O)CCCC2=O)c(C)n1-c1ccccc1 | 0.05% (inactive)
14 | CCN(CC)c1ccc(/C=C/c2cccc[n+]2C)c(OC)c1 | 22.6% (active)
15 | CC(C)(C)C(=O)/C=c1\s/c(=C\c2ccc(-c3ccc([N+](=O)[O-])cc3)o2)c(=O)n1CC(=O)NC(N)=O | 7.12% (inactive)
16 | COc1cc(C(=O)Oc2ccccc2/C=N/NC(=O)c2ccc(Cl)cc2)cc(OC)c1OC | 11.5% (inactive)
17 | COc1ccc(CNc2oc(COc3ccccc3)nc2C#N)cc1 | 21.9% (active)
18 | Cc1cc(NC(=O)CCC(=O)N(CCC(C)C)C(C(=O)NC2CCCC2)c2cccnc2)no1 (stereo not given) | 0% (inactive)
19 | C[n+]1ccc(/C=C/c2c[nH]c3ccc(F)cc23)cc1 | 0.16% (inactive)
20 | COc1ccc(C2C(C#N)=C(N)SC(N)=C2C#N)cc1OC | 0.15% (inactive)

Row | Compound | fluorescence artifact activation
21 | Nc1nc(SCC(=O)Nc2ccccc2)nc2nc3c(cc12)CCCC3 | 0.24% (inactive)
22 | CCOc1ccccc1C(=O)NN1C(=O)CCC1=O | 3.75% (inactive)
23 | Cc1cc(C)nc(SCCCNCc2ccc(Br)cc2)n1 | -0.01% (inactive)
24 | Cn1nnnc1SCCOc1ccc(C#N)cc1 | -0.03% (inactive)
25 | C=CCNc1nc2c(c(=O)[nH]c(=O)n2C)n1CCCc1ccccc1 | -0.06% (inactive)
26 | Cc1nnc(-c2ccccc2)c(=O)n1/N=C/c1c(O)ccc2ccccc12 | 0.11% (inactive)
27 | Cc1cccc(Nc2c([N+](=O)[O-])c(=O)oc3ccccc23)c1 | 7.76% (inactive)
28 | O=C(NCc1nnc(SCC(=O)N2CCCCCC2)o1)c1ccco1 | 8.13% (inactive)
29 | COc1cc(OC)c(C(=O)OC(C)C(=O)Nc2cccc(C(F)(F)F)c2)cc1OC (stereo not given) | 1.83% (inactive)
30 | CCOC(=O)C1=C(C)N=c2s/c(=C/c3ccc(OCC(=O)O)cc3)c(=O)n2C1c1ccc(SC)cc1 (stereo not given) | 0.15% (inactive)
31 | Cc1nc2oc(C(=O)c3ccccc3)c(N)c2c2c1COC(C)(C)C2 | 233% (active)
32 | O=C(NN1C(=O)/C(=C/c2ccc(O)cc2)SC1=S)c1cccc(O)c1 | 0.01% (inactive)
33 | COC(=O)[C@H](C)NC(=O)c1cc2c(cn1)[nH]c1ccccc12 | 0.32% (inactive)
34 | CCN(CC)c1ccc2c(Cl)c(Br)c(=O)oc2c1 | 0.1% (inactive)
35 | CSC1=NSC2=NC(=O)/C(=C/c3coc4ccccc4c3=O)C(=N)N12 | 0.27% (inactive)
36 | Cc1ccc(NC(=S)Nc2ccc3nc(-c4ccccn4)c(-c4ccccn4)nc3c2)cc1C | 0% (inactive)
37 | O=C(Nc1ccc(F)cc1)OCCN1CCN(Cc2ccccc2)CCC1=O | -0.08% (inactive)
38 | CCN1CC=C2C(C#N)=C(N)C(C#N)(C#N)C(c3cc(Cl)ccc3Cl)C2C1 (stereo not given) | 95% (active)
39 | CC1(C)CC(=O)C(C=Nc2cc(C(=O)c3ccccc3)ccc2N)=C(O)C1 | 6.24% (inactive)
40 | CCc1ccc(C(=O)NNC(=O)c2cccc(N3C(=O)CCC3=O)c2)cc1 | 2.93% (inactive)

Row | Compound | fluorescence artifact activation
41 | CCOC(=O)c1cc(C#N)c(SCC(=O)c2cc(C#N)c(SC)nc2C)[nH]c1=O | 6.31% (inactive)
42 | CC1(OC(=O)CCc2ccccc2)C(=O)C=C2C=C(c3ccc(C#N)cc3)N(C3CCCC3)C=C2C1=O (stereo not given) | -0.06% (inactive)
43 | Brc1ccc2[nH]c3nc(SCCN4CCOCC4)nnc3c2c1 | 0.16% (inactive)
44 | Cc1cn(COC/C=C/c2ccccc2)c(=O)[nH]c1=O | 25.6% (active)
45 | CCOc1ccc(C2C(C#N)=C(N)SC(N)=C2C#N)cc1OCC | 11.7% (active)
46 | COc1ccc(N2CCN(c3ccc([N+](=O)[O-])cc3Cl)CC2)cc1 | 18.2% (active)
47 | O=C(O)c1ncc(-c2ccccc2)cn1 | 43.6% (active)
48 | CCCCC1OC23CCCCC2C(C#N)(C#N)C1(C#N)C(=N)O3 (stereo not given) | 3.08% (inactive)
49 | CCOCCCn1c(=NC(=O)c2cccs2)c(C#N)cc2c(=O)n3cccc(C)c3nc21 | 1.11% (inactive)
50 | CCCCC(=O)Nc1ccc(C(=O)Nc2ccc(OC)cc2[N+](=O)[O-])cc1 | 2.86% (inactive)
51 | C=C(C)c1cccc(C(C)(C)NC(=O)Nc2cccnc2)c1 | 5% (inactive)
52 | O=C1NC(c2cccc([N+](=O)[O-])c2)Oc2ccccc21 (stereo not given) | -0.04% (inactive)
53 | COc1cc(/C=C/C=C2/CC/C(=C/C=C/c3ccc(O)c(OC)c3)C2=O)ccc1O | 7.81% (inactive)
54 | Cc1ccc2c(c1)[C@H]1[C@H](CO2)[C@H](c2ccccc2)[C@]2(C)C(=O)N(Cc3ccc(F)cc3)CC(=O)N12 | 0.19% (inactive)
55 | CC[n+]1c(/C=C2\Sc3ccccc3N2C)ccc2cccc(C)c21 | 0.11% (inactive)
56 | CC(C)(C)c1ccc(C(=O)NC(=S)Nc2ccc(N3CCOCC3)cc2)cc1 | 0.09% (inactive)
57 | Cn1cc(C2=C(c3ccc(Cl)cc3Cl)C(=O)NC2=O)c2ccccc21 | 12.7% (active)
58 | Cc1c(O)c2c3c(cccc3c1O)C(=O)N(c1ccccc1)C2=O | 6.04% (inactive)
59 | O=C(O)C1CCC(CNCc2ccccc2Cl)CC1 (stereo not given) | 0.76% (inactive)
60 | CCN(CC)C1=CC2=CC(=C(C#N)C#N)CCC2CC1 (stereo not given) | 0.13% (inactive)
